Values belong to the compound of their own block, whether it stands above or below them. Calls of active or inactive are those of the source. The calls are words filed in the database; no cut-off is given here.
Assays:
[1] = molecular target: Potassium voltage-gated channel subfamily A member 5 (Homo sapiens, UniProt P22460); assay: Antagonist activity at human Kv1.5 channel expressed in CHO cell membrane by HT clamp assay; format: functional, cell-based
In short: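 IC50 from 10-point concentration-response curves by HT-clamp voltage clamp, 3-4 cells per point. A reference Kv1.5 antagonist was run as positive control.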

[2] = Bioavailability in rat; format: ADME, organism-based; conditions: in vivo
[3] = Clearance in rat; format: ADME, organism-based; conditions: in vivo
[4] = molecular target: Voltage-gated inwardly rectifying potassium channel KCNH2 (Homo sapiens, UniProt Q12809); assay: Binding affinity to hERG potassium channel
[5] = Volume of distribution in rat; format: ADME, organism-based; conditions: in vivo, read-out: Vdss
Rattus norvegicus [6] = species: Rattus norvegicus; assay: Increase in atrial refractory period in surgically instrumented rat electrophysiology model; conditions: Cardiac atrium
Rattus norvegicus [7] = species: Rattus norvegicus; assay: Increase in atrial refractory period in surgically instrumented rat electrophysiology model; format: functional, organism-based; conditions: Cardiac atrium
Rattus norvegicus [8] = species: Rattus norvegicus; assay: Increase in ventricular refractory period in surgically instrumented rat electrophysiology model; format: functional, organism-based; conditions: Cardiac ventricle
Rattus norvegicus [9] = species: Rattus norvegicus; assay: Effect on AV node refractory period in surgically instrumented rat electrophysiology model at 35 uM; format: functional, organism-based
Rattus norvegicus [10] = species: Rattus norvegicus; assay: Increase in AV node refractory period in surgically instrumented rat electrophysiology model; format: functional, organism-based
Canis familiaris [11] = species: Canis familiaris; assay: Increase in atrial refractory period in dog electrophysiology model; format: functional, organism-based; conditions: Canis lupus familiaris; Cardiac atrium
Canis familiaris [12] = species: Canis familiaris; assay: Effect on ventricular refractory period in dog electrophysiology model; format: functional, organism-based; conditions: Canis lupus familiaris; Cardiac ventricle

Voltage-gated inwardly rectifying potassium channel KCNH2, sequence (Q12809 whole entry): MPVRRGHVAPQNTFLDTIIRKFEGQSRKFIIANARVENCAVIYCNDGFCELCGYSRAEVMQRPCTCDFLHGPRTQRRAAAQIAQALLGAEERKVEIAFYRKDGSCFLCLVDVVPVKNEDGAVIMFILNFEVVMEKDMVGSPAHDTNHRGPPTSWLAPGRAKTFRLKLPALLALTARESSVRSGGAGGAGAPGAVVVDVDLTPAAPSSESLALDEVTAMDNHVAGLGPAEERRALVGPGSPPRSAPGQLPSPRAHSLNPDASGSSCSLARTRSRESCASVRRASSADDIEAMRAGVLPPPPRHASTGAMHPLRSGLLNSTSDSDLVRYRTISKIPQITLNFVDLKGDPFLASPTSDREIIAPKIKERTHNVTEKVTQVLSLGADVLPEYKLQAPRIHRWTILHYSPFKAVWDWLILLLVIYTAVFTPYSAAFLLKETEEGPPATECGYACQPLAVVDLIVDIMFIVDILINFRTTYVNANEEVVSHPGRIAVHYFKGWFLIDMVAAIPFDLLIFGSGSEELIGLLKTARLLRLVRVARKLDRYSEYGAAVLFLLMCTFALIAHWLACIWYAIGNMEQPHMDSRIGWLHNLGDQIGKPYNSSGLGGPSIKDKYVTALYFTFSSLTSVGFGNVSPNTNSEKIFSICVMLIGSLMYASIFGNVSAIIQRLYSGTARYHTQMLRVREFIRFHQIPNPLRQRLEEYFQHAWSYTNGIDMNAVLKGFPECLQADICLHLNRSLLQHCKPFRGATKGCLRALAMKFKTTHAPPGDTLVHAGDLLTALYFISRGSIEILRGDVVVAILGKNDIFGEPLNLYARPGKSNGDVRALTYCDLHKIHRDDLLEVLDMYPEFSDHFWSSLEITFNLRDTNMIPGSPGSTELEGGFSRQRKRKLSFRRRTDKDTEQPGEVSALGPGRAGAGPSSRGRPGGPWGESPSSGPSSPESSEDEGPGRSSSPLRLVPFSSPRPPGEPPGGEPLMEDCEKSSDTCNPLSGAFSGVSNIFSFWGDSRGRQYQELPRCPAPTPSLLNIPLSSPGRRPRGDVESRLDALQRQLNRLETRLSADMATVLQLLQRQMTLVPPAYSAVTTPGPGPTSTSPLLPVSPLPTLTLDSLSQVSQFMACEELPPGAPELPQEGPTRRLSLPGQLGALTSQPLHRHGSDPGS
Potassium voltage-gated channel subfamily A member 5, sequence (P22460 whole entry): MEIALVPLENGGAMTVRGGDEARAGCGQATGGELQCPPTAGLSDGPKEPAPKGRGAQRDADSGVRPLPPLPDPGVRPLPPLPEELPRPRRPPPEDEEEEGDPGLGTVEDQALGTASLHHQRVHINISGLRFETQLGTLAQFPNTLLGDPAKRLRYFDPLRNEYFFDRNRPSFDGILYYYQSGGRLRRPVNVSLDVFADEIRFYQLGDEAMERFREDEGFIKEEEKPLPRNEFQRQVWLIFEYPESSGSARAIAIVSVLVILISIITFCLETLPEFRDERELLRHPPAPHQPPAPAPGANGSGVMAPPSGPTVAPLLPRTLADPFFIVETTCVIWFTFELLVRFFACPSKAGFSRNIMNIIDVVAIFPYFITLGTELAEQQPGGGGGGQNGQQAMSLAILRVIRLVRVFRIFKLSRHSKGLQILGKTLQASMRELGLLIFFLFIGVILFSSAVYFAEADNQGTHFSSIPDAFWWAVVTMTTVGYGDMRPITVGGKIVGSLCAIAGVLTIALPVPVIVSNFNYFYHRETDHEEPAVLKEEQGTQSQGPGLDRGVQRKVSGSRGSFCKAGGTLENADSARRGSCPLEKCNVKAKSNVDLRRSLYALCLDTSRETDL

Compound: COc1ccc2c(=O)n(CCO)c(C#N)c(-c3cccc(F)c3)c2c1
IC50 [1]: 690 nM

Compound: COc1ccc2c(=O)n(CC(O)CO)c(C#N)c(-c3cccc(F)c3)c2c1 (centres undefined)
IC50 [1]: 870 nM
IC50 [4]: 33500 nM

Compound: COc1ccc2c(-n3cnc(C)c3)nc(C#N)c(-c3cccc(F)c3)c2c1
Activity (Rattus norvegicus [7]): Active
IC50 [1]: 260 nM

Compound: COc1ccc2c(=O)n(C[C@H](O)CO)c(C#N)c(-c3ccccc3)c2c1
Activity (Rattus norvegicus [8]): Active
Activity (Rattus norvegicus [7]): Active
Activity (Rattus norvegicus [9]): inactive

Compound: COc1ccc2c(NC[C@H](O)CO)nc(C#N)c(-c3ccccc3)c2c1
Activity (Rattus norvegicus [10]): Active
Activity (Rattus norvegicus [6]): Active
IC50 [4]: 15000 nM

Compound: COCCN(C)CCn1c(C#N)c(-c2cccc(F)c2)c2cc(OC)ccc2c1=O
IC50 [1]: 790 nM

Compound: COc1ccc2c(C(=O)NCCO)nc(C#N)c(-c3ccccc3)c2c1
Activity (Rattus norvegicus [7]): Active
Activity (Canis familiaris [11]): Active
Activity (Canis familiaris [12]): inactive
IC50 [4]: > 30000 nM

More lines, main results first:

bioavailability [2]: 11%
clearance [3]: 26 mL/min/kg
IC50 [1]: 190 nM
Compound: COc1ccc2c(=O)n(C)c(CN(C)C)c(-c3ccccc3)c2c1
IC50 [4]: 5300 nM

bioavailability [2]: 67%
clearance [3]: 13 mL/min/kg
IC50 [1]: 160 nM
Vd [5]: 1.7 L/kg
Compound: COc1ccc2c(OC[C@H](O)CO)nc(C#N)c(-c3ccccc3)c2c1
Activity (Rattus norvegicus [6]): Active
IC50 [4]: 20500 nM

IC50 [1]: 250 nM
Compound: COc1ccc2c(=O)n(CC(O)CO)c(C#N)c(-c3cccc(C(F)(F)F)c3)c2c1 (centres undefined)

IC50 [1]: 120 nM
Compound: COc1ccc2c(=O)n(CC(CO)NCc3cccnc3)c(C#N)c(-c3ccccc3)c2c1 (centres undefined)
IC50 [4]: 10000 nM
